The species entered for experiment [1] is Mus musculus. The experiment can be described thus: Adjuvant activity in immunized C57BL/6 mouse assessed as increase in antigen specific IFNgamma production in spelnocytes at 0.3 umol treated with ovalbumin for 7 days followed by stimulation with OVA for 7 days and restimulation with OVA measured 24 to 48 hrs post OVA challenge. It counts as functional, cell-based. The method in brief: (§1)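 C57BL/6 mice (8–12 wk) given s.c. oil-in-water emulsion (mineral oil/Tween-80/PBS 9:1:90) holding OVA 200 μg ± adjuvant 0.3 μmol; controls were OVA alone or no OVA. Footpad challenge with OVA 100 μg on day 7, spleens taken day 14. Splenocytes restimulated with OVA 10, 30 or 100 μg/mL. Cell number read at 450 nm after 3 h with a count reagent; IFN-γ and IL-17 measured by ELISA.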

The next experiment relates to BMDM. Kind of experiment: Immunostimulatory activity in mincle-/- C57BL/6 mouse GM-CSF derived BMDM assessed as increase in TNF release at […] after 24 hrs by sandwich ELISA method. It counts as functional, cell-based. The method in brief:
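Wild-type or Mincle−/− C57BL/6 bone marrow was cultured 8 days with GM-CSF 50 ng/mL in complete RPMI. Macrophages were detached with Acutase and seeded on ligand-coated plates (0.1 or 1 nmol/well); LPS 100 ng/mL was used as comparator. Supernatant was taken at 24 h and TNF, IL-6, IL-1β and MIP-2 measured by sandwich ELISA. Representative of three experiments in triplicate (±SD).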
For orientation: ELISA stands for enzyme-linked immunosorbent assay.

The species entered for experiment [2] is Mus musculus. Kind of experiment: Adjuvant activity in immunized C57BL/6 mouse assessed as increase in OVA-specific IgG2c production in serum at 0.3 umol treated with ovalbumin for 7 days followed by stimulation with OVA for 7 days and restimulation with OVA measured 24 to 48 hrs post OVA challenge relative to control. It counts as functional.
A further experiment has as its system Th17. Kind of experiment: Immunostimulatory activity in OT-2 TCR transgenic mouse CD4+ Th17 cells co-cultured with C57BL/6 mouse BMDM assessed as increase in ovalbumin-specific IL-17 release at 0.1 nmol after 48 hrs by ELISA. In kind it is functional, cell-based. The method in brief: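 OT-II CD4+ T cells (1×10^5) were cocultured with GM-CSF bone-marrow cells (1×10^4) on wells coated with glycolipid 0.1 nmol/well or isopropanol only, with OVA323–339 peptide at 0, 0.1 or 1 μM. Supernatant was collected after 48 h and IFN-γ and IL-17 measured by ELISA. Representative of two experiments in triplicate (±SD).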

Experiment [3] has as its system T1, C-type lectin domain family 4 member E (Homo sapiens), Q9ULY5 [R183A].
T1 sequence (whole entry): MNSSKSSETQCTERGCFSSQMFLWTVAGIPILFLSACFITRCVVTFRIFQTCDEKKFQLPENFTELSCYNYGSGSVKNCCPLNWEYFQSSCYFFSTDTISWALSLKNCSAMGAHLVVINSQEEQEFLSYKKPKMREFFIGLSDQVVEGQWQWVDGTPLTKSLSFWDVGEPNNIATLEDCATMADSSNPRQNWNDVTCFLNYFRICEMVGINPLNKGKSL
The experiment can be described thus: Agonist activity at human mincle R183A mutant expressed in NFAT-GFP reporter cells up to 3000 pmol after 18 hrs by flow cytometric analysis. It counts as cell-based. The method in brief:
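The hMincle R183A mutant, made by site-directed mutagenesis, was retrovirally introduced into 2B4 NFAT-GFP cells expressing FcRγ only. Cells were stimulated on plates coated with increasing ligand amounts for 18 h, and NFAT-GFP was read by flow cytometry. Mean of two independent experiments in duplicate (±SEM).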
(In general: Flow cytometry measures light scatter and fluorescence of single cells or particles in a stream.)

Experiment [4] is filed under the species Mus musculus. Kind of experiment: Adjuvant activity in immunized C57BL/6 mouse assessed as increase in splenocyte number at 0.3 umol treated with ovalbumin for 7 days followed by stimulation with OVA for 7 days and restimulation with OVA measured 24 to 48 hrs post OVA challenge. In kind it is functional. In a few lines: as §1

The source of these data is ChEMBL document CHEMBL4033780, “Lipidated Brartemicin Analogues Are Potent Th1-Stimulating Vaccine Adjuvants” (J Med Chem, 2018).

Each structure is given as a SMILES string. Activity calls are given as the source filed them. The calls are words filed in the database; no cut-off is given here.

In the case of `CCCCCCCCCCCCCCCCCCOc1ccc(C(=O)OC[C@H]2O[C@H](O[C@H]3O[C@H](COC(=O)c4ccc(OCCCCCCCCCCCCCCCCCC)cc4O)[C@@H](O)[C@H](O)[C@H]3O)[C@H](O)[C@@H](O)[C@@H]2O)c(O)c1`, the result in the experiment listed under Mus musculus [1], in the experiment on Th17 and in the experiment listed under Mus musculus [4] was Active. Besides, the outcome (with BMDM; in experiment [3]) was inactive. Moreover, in the experiment filed under Mus musculus [2], the “fold change (FC)” value came out at 3.
